Data taken from ChEMBL document CHEMBL4118039, “Inflammation Modulatory Phorbol Esters from the Seeds of Aquilaria malaccensis” (J Nat Prod, 2017).

What was measured:
A549 = assay: Cytotoxicity against human A549 cells assessed as reduction in cell viability after 72 hrs by MTT assay; format: functional, cell-based; settings: A549, 72 h
Neutrophil [1] = assay: Anti-inflammatory activity in human neutrophils assessed as inhibition of fMLF/CB-induced elastase release by measuring degranulation of azurophilic granules using MeOSuc-Ala-Ala-ProVal-p-nitroanilide as substrate preincubated for 5 mins followed by CB/fMLF stimulation; format: functional, cell-based
In short: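 Neutrophils from human blood (dextran sedimentation, Ficoll-Hypaque, hypotonic lysis of red cells; >98% viable by trypan blue) held in Ca2+-free HBSS pH 7.4 at 4 °C. Cells at 3 × 10^5/mL with 100 μM substrate, 2 min at 37 °C, compound 5 min, then fMLF 100 nM/CB 0.5 μg/mL. A405 followed continuously. Expressed as % of drug-free fMLF/CB control; three repeats.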

Neutrophil [2] = assay: Proinflammatory activity in human neutrophils assessed as superoxide anion generation at 10 uM incubated for 5 mins by spectrophotometric method relative to control; format: ADME, cell-based
In short: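 Neutrophils at 3 × 10^5/mL in Ca2+-free HBSS pH 7.4, supplemented with 0.5 mg/mL ferricytochrome c and 1 mM Ca2+. Equilibrated 2 min at 37 °C, then exposed to compound at 10 μM for 5 min without fMLF/CB. SOD-inhibitable cytochrome c reduction followed continuously at 550 nm with stirring; expressed versus fMLF/CB-activated response as 100%. Means ± SEM, n = 3−5.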

HepG2 = assay: Cytotoxicity against human HepG2 cells assessed as reduction in cell viability after 72 hrs by MTT assay; format: functional, cell-based; settings: HepG2, 72 h
Neutrophil [3] = assay: Anti-inflammatory activity in human neutrophils assessed as inhibition of fMLF/CB-induced superoxide anion generation preincubated for 5 mins followed by CB stimulation for 3 mins and subsequent fMLF stimulation for 10 mins by spectrophotometric method; format: functional, cell-based
In short: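 Same neutrophil preparation. Cells at 3 × 10^5/mL with 0.5 mg/mL ferricytochrome c and 1 mM Ca2+, 2 min at 37 °C, then compound or DMSO 5 min, CB 1 μg/mL 3 min, fMLF 100 nM 10 min. SOD-inhibitable cytochrome c reduction read continuously at 550 nm with stirring. Means ± SEM, n = 3−5.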

Neutrophil [4] = assay: Proinflammatory activity in human neutrophils assessed as elastase release by measuring degranulation of azurophilic granules using MeOSuc-Ala-Ala-ProVal-p-nitroanilide as substrate incubated for 5 mins relative to control; format: cell-based
In short: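 Neutrophils isolated from human blood by dextran sedimentation, Ficoll-Hypaque centrifugation and hypotonic erythrocyte lysis, >98% viable by trypan blue, held in Ca2+-free HBSS pH 7.4 at 4 °C. Cells at 3 × 10^5/mL with 100 μM substrate, equilibrated 2 min at 37 °C, then compound at 10 μM for 5 min without fMLF/CB. A405 monitored continuously; expressed versus fMLF/CB-stimulated release taken as 100%.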

Neutrophil [5] = assay: Proinflammatory activity in human neutrophils assessed as superoxide anion generation at 10 uM preincubated for 5 mins followed by CB addition measured after 3 mins by spectrophotometric method relative to control; format: ADME, cell-based; settings: 0.05 h
In short: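 Cytochrome c reduction at 550 nm as above (0.5 mg/mL ferricytochrome c, 1 mM Ca2+, 37 °C, 3 × 10^5 neutrophils/mL). Compound 10 μM given without fMLF/CB stimulation, or with CB only. Expressed relative to the fMLF/CB response taken as 100%. Means ± SEM, n = 3−5.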

IC50 (Neutrophil [1]) [µM]	IC50 (Neutrophil [3]) [µM]	Activity (Neutrophil [5]) [%]	Compound	IC50 (A549) [µM]	Activity (Neutrophil [2]) [%]	IC50 (HepG2) [µM]	Activity (Neutrophil [4]) [%]
> 10	> 10		CCCCCCCC/C=C\CCCCCCCC(=O)OCC(O)COC(=O)CCCCCCC/C=C\CCCCCCCC	> 10		> 10	
0.8			CCCCCCCCCC(=O)O[C@@]12C[C@@H](C)[C@@]3(O)[C@@H](C=C(CO)C[C@]4(O)C(=O)C(C)=C[C@@H]34)[C@@H]1C2(C)C	> 10	95.3	> 10	
2.1			CCCCCCCC(=O)O[C@@]12C[C@@H](C)[C@@]3(O)[C@@H](C=C(CO)C[C@]4(O)C(=O)C(C)=C[C@@H]34)[C@@H]1C2(C)C	> 10	109.6	> 10	
			CCCCCCC[C@@H](O)[C@@H](O)/C=C/C=C/C(=O)O[C@@H]1[C@@H](C)[C@@]2(O)[C@@H](C=C(CO)C[C@]3(O)C(=O)C(C)=C[C@@H]23)[C@@H]2C(C)(C)[C@]12OC(C)=O	> 10	106	> 10	10.5
			CCCCCCC[C@H](O)[C@@H](O)/C=C/C=C/C(=O)O[C@@H]1[C@@H](C)[C@@]2(O)[C@@H](C=C(CO)C[C@]3(O)C(=O)C(C)=C[C@@H]23)[C@@H]2C(C)(C)[C@]12OC(C)=O	> 10	107.1	> 10	9.2
> 10		74.5	CCCCCCCC/C=C\CCCCCCCC(=O)OCC(CO)OC(=O)CCCCCCCCCCCCCCC (stereo unspecified)	> 10		> 10	
3.3	1.8		O=c1cc(N2CCOCC2)oc2c(-c3ccccc3)cccc12 [LY-294002]				
			CCCCCCCCCCCCCC(=O)O[C@@H]1[C@@H](C)[C@@]2(O)[C@@H](C=C(CO)C[C@]3(O)C(=O)C(C)=C[C@@H]23)[C@@H]2C(C)(C)[C@]12OC(C)=O [PHORBOL MYRISTATE ACETATE]		102.7		44.2

Compound	IC50 (Neutrophil [1]) [µM]	IC50 (Neutrophil [3]) [µM]	Activity (Neutrophil [5]) [%]	IC50 (A549) [µM]	Activity (Neutrophil [2]) [%]	IC50 (HepG2) [µM]	Activity (Neutrophil [4]) [%]
CC(=O)O[C@@]12[C@H](OC(=O)/C=C/C=C/C=O)[C@@H](C)[C@@]3(O)[C@@H](C=C(CO)C[C@]4(O)C(=O)C(C)=C[C@@H]34)[C@@H]1C2(C)C	2.7			> 10	106.1	> 10	
CCCCCCCC/C=C\CCCCCCCC(=O)OCC1=C[C@H]2[C@@H]3C(C)(C)[C@]3(OC(C)=O)C[C@@H](C)[C@]2(O)[C@@H]2C=C(C)C(=O)[C@@]2(O)C1	> 10			> 10	18.1	> 10	
